For test [1], the target named is T1, Polyunsaturated fatty acid 5-lipoxygenase (Homo sapiens, UniProt P09917).
T1 sequence (P09917 whole entry): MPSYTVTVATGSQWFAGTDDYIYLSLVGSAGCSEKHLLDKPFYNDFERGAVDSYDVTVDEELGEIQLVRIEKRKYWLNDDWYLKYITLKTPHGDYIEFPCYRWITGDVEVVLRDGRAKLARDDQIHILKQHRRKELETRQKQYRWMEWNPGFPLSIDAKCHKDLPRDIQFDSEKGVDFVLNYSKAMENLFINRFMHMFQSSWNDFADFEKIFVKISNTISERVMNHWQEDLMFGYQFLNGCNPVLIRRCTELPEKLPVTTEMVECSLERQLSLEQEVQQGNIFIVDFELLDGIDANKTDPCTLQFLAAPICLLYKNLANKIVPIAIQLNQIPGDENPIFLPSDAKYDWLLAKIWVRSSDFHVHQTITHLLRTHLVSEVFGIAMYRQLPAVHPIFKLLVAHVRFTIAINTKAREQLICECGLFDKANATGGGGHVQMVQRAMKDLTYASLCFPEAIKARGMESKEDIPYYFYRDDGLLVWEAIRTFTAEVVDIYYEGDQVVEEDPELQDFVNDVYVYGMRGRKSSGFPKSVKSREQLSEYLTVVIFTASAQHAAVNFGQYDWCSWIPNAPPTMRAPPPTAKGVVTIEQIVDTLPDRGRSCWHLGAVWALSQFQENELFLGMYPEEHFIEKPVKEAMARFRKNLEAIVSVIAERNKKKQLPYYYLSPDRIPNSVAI
Briefly: Inhibition of human neutrophil 5-lipoxygenase.

For test [2], the target named is T2, Polyunsaturated fatty acid 5-lipoxygenase (Homo sapiens) (UniProt P09917).
T2 sequence (whole entry): T1 sequence (P09917 whole entry)
In words: Inhibition of lipoxygenase at the concentration of 0.1 uM. The gist of the method: (§1)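 5-LO activity measured in human peripheral blood leukocytes. Percent inhibition at a single test concentration is compared with untreated control, with significance by ANOVA and Tukey's multiple comparisons test (p < 0.05).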

In test [3] the target is T2, Polyunsaturated fatty acid 5-lipoxygenase (Homo sapiens). Briefly: Inhibition of lipoxygenase at the concentration of 1 uM. The procedure, abridged:
as §1

The target in test [4] is T3, Cyclooxygenase (Homo sapiens, UniProt P35354+P23219). Briefly: (§2) Inhibition of human platelet Prostaglandin G/H synthase at the concentration of 1 uM. The procedure, abridged:
(§3)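 CO activity measured in human platelets. Percent inhibition at a single test concentration is compared with untreated control, with significance by ANOVA and Tukey's multiple comparisons test (p < 0.05).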

Test [5] deals with T3, Cyclooxygenase. Briefly: Inhibition of human platelet Prostaglandin G/H synthase.
Test [6] is described as follows: (§4) Inhibition of human platelet Prostaglandin G/H synthase at the concentration of 10 uM. The procedure, abridged: as §3
For test [7], the system named is Cavia porcellus. Briefly: Inhibition of antigen-induced leukotriene-mediated bronchoconstriction in conscious guinea pig at the dose of 30mg/Kg, ip. It is filed as functional. The gist of the method: (§5)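 Male Hartley guinea pigs (250–300 g), actively ovalbumin-sensitized, fasted 18 h, anesthetized, pleural pressure transducer fitted. Dosed 60 min before aerosolized ovalbumin challenge with pyrilamine (10 mg/kg ip), indomethacin (10 mg/kg ip) and test agent (ip as 5% Tween 80 suspension). Head-out plethysmography after recovery; Cdyn mean change from baseline over 5–15 min post-challenge vs controls; 5–10 animals per dose; Dunnett's test.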

Test [8] concerns the target T2, Polyunsaturated fatty acid 5-lipoxygenase (Homo sapiens). Briefly: Inhibition of human neutrophil 5-lipoxygenase at the concentration of 0.1 uM. The procedure, abridged:
as §1

Test [9] has the same target. Briefly: (§6) Inhibition of human neutrophil 5-lipoxygenase at the concentration of 1 uM. The gist of the method: as §1
Test [10] concerns the target T3, Cyclooxygenase. The test is described as §4. It is filed as functional. The procedure, abridged: as §3
Test [11] deals with T3, Cyclooxygenase. The test is described as §2. It is filed as functional. The gist of the method:
as §3

The subject of test [12] is Cavia porcellus. In words: Inhibition of antigen-induced leukotriene-mediated bronchoconstriction in conscious guinea pig at the dose of 30mg/Kg, ip. It is filed as functional. The gist of the method: as §5
Test [13] has as its target T2, Polyunsaturated fatty acid 5-lipoxygenase (Homo sapiens). Described as §6. It is filed as functional. The procedure, abridged: as §1
The species named for test [14] is Cavia porcellus. In words: Inhibition of cell influx (PMN) in guinea pig. It is filed as functional. The gist of the method:
(§7)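 Male Hartley guinea pigs (250–300 g), ovalbumin-sensitized, fasted, pretreated 60 min before challenge with pyrilamine (10 mg/kg ip), indomethacin (10 mg/kg ip) and test agent (ip as 5% Tween 80 suspension). Challenged with aerosolized ovalbumin; 4 h later anesthetized and exsanguinated for late-phase inflammatory cell influx counts (total cells, PMN).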

Test [15] is filed under the species Cavia porcellus. In words: Inhibition of cell influx (total cells) in guinea pig. The format is functional. The procedure, abridged:
as §7

Test [16] has as its system Cavia porcellus. In words: Inhibition of antigen-induced ileukotriene-mediated bronchoconstriction in conscious guinea pig at the dose of 300mg/Kg, po. The format is functional.
Test [17] has as its system Cavia porcellus. Briefly: Inhibition of antigen-induced leukotriene-mediated bronchoconstriction in conscious guinea pig at the dose of 30mg/Kg, po. It is filed as functional.
The subject of test [18] is Cavia porcellus. In words: Inhibition of antigen-induced leukotriene-mediated bronchoconstriction in conscious guinea pigat the dose of 100mg/Kg, ip. The format is functional. The gist of the method:
as §5

Test [19] deals with Cavia porcellus. In words: Inhibition of antigen-induced leukotriene-mediated bronchoconstriction in conscious guinea pig at the dose of 100mg/Kg, po. The format is functional.
Test [20] relates to Cavia porcellus. Briefly: Inhibition of antigen-induced leukotriene-mediated bronchoconstriction in conscious guinea pig at the dose of 10mg/Kg, ip. The format is functional. The gist of the method:
as §5

The values that follow come from ChEMBL document CHEMBL1124816, “Effect of structure on potency and selectivity in 2,6-disubstituted 4-(2-arylethenyl)phenol lipoxygenase inhibitors” (J Med Chem, 1990).

Usually IC50 stands for the concentration needed to halve the response being measured. A high value points to weaker potency. In general, inhibition refers to how much of the control response was suppressed. High values mean a response far below the control, low ones a response near the control. The inhibition in vivo is the change of the read-out against control, counted positive when it falls. Usually Inhibition stands for the percentage by which the read-out fell short of the control.

With `Cc1cc(/C=C/c2cccc3ccccc23)cc(C)c1O`, the IC50 in [1] is less than 1 µM. Further, the inhibition in test [2] was found to be 27%; in test [3], 94%.

Consider `Cc1cc(/C=C/c2ccccc2C(F)(F)F)cc(C)c1O`, for which the IC50 (in test [1]; against Cyclooxygenase [5]) was less than 1 µM each time. The inhibition was 76% against Cyclooxygenase [4], 72% in [6], 14% in test [2] and 94% in test [3].

As for `Cc1cc(/C=C/c2ccc3ccccc3c2)cc(C)c1O`, the IC50 was less than 1 µM in test [1] and less than 10 µM on Cyclooxygenase [5]. Besides, the inhibition turned out to be 37% against Cyclooxygenase [4], 66% in test [6], 16% in [2] and 61% in test [3].

On to `Cc1cc(/C=C/c2ccsc2)cc(C)c1O`, for which the IC50 in [1] is 0.045 µM; on Cyclooxygenase [5] it was less than 10 µM. Also, the figures for the inhibition (against Cyclooxygenase [4]; in test [6]) were 38% and 96%, respectively. The inhibition in vivo at 30 mg/kg in the test on Cavia porcellus [7] was 26%.

In the case of `CCc1cc(/C=C/c2cccs2)cc(OC)c1O`, the IC50 was determined as 0.09 µM in test [1] and 1.4 µM against Cyclooxygenase [5]. Besides, the inhibition in vivo at 30 mg/kg with Cavia porcellus [7] was found to be 51%.

Regarding `CCc1cc(/C=C/c2ccc(C)cc2)cc(CC)c1O`, the IC50 was less than 1 µM in test [1] and less than 10 µM against Cyclooxygenase [5]. Moreover, the inhibition at Cyclooxygenase [4] worked out at 35%; in [6], 73%; in test [2], 21%; in [3], 91%.

In the case of `COc1cc(/C=C/c2cccs2)cc(C)c1O`, the values for the IC50 (in [1]; against Cyclooxygenase [5]) were 0.086 µM and 3.1 µM, respectively. In the test with Cavia porcellus [7], the inhibition in vivo at 30 mg/kg was found to be 41%.

Consider `Cc1cc(/C=C/c2cc(F)cc(F)c2)cc(C)c1O`, for which the IC50 in test [1] was less than 1 µM; against Cyclooxygenase [5] it was 1 µM. For the same molecule, the inhibition came out at 50% at Cyclooxygenase [4], 74% in [6], 6% in [2] and 81% in test [3].

Take `Cc1cc(/C=C/c2csc3ccccc23)cc(C)c1O`: the IC50 was less than 1 µM in test [1] and 0.4 µM at Cyclooxygenase [5]. Moreover, the inhibition in test [2] was found to be 13%; in test [3], 87%.

Turning to `CCc1cc(/C=C/c2cccnc2)cc(CC)c1O`, the results for the IC50 (in test [1]; against Cyclooxygenase [5]) were less than 1 µM and less than 10 µM, respectively. Moreover, the inhibition in [8] came out at 36%; in test [9], 86%; against Cyclooxygenase [10] it was 82%; on Cyclooxygenase [11], 20%.

Regarding `Cc1cc(/C=C/c2c(F)cccc2F)cc(C)c1O`, the IC50 (in [1]; at Cyclooxygenase [5]) was less than 1 µM in each case. Besides, the inhibition against Cyclooxygenase [4] was found to be 73%; in test [6], 94%; in [2] it was 12%; in test [3] it was 96%.

On to `Cc1cc(/C=C/c2ccccc2Br)cc(C)c1O`, for which the IC50 (in test [1]; against Cyclooxygenase [5]) was less than 1 µM each time. In addition, the inhibition came to 84% on Cyclooxygenase [4], 91% in test [6], 26% in [2] and 94% in [3].

For `Cc1cc(/C=C/c2ccncc2)cc(C)c1O`, the IC50 is 1 µM in test [1] and more than 10 µM against Cyclooxygenase [5]. For the same molecule, the inhibition at Cyclooxygenase [4] worked out at 0%; in test [6], 17%; in test [2] it was 1%; in [3], 51%.

With `Cc1ccc(/C=C/c2cc(C)c(O)c(C)c2)cc1`, the IC50 in test [1] amounted to 0.29 µM; on Cyclooxygenase [5], 3.2 µM. The inhibition in vivo at 30 mg/kg in the test on Cavia porcellus [12] stood at 59%.

In the case of `Cc1cc(/C=C/c2ccc(C(C)C)cc2)cc(C)c1O`, the IC50 was more than 1 µM in test [1] and 1.4 µM at Cyclooxygenase [5]. In addition, the inhibition in test [2] was 11%; in [3], 30%.

Take `Cc1cc(/C=C/c2ccccc2C(=O)O)cc(C)c1O`: the IC50 was more than 1 µM in [1] and more than 10 µM against Cyclooxygenase [5]. Also, the inhibition on Cyclooxygenase [4] turned out to be 16%; in test [6], 25%; in [13] it was 12%.

Regarding `CCCC/C(=C\c1cc(C)c(O)c(C)c1)c1ccc(F)cc1`, the values for the half-maximal inhibitory concentration (IC50) (in [1]; against Cyclooxygenase [5]) were less than 1 µM and 1 µM, respectively. Besides, the inhibition at Cyclooxygenase [4] came to 52%; in test [6] it was 86%; in test [2], 17%; in [3] it was 93%.

For `CCCc1cc(/C=C/c2cccs2)cc(OC)c1O`, the IC50 in test [1] was found to be 0.086 µM; on Cyclooxygenase [5], 1.3 µM. Further, the Inhibition in the test listed under Cavia porcellus [14] worked out at 54%; in the test listed under Cavia porcellus [15], 77%. For the same molecule, in the test on Cavia porcellus [7], the inhibition in vivo at 30 mg/kg was determined as 57%.

In [1], `CC(C)(C)c1cc(/C=C/c2cccnc2)cc(C(C)(C)C)c1O` yielded a half-inhibitory concentration (IC50) of 1.7 µM. Moreover, the Inhibition in the test listed under Cavia porcellus [14] and in the test filed under Cavia porcellus [15] was 0% in each case. In the test with Cavia porcellus [16], the inhibition in vivo at 300 mg/kg came out at 7.7%. Moreover, the inhibition in vivo at 30 mg/kg in the test on Cavia porcellus [17] was -24%. The inhibition in vivo at 100 mg/kg is 10% in the test with Cavia porcellus [18] and -2% in the test on Cavia porcellus [19].

For the molecule `Cc1cccc(/C=C/c2cc(C)c(O)c(C)c2)c1`, the figures for the IC50 (in test [1]; against Cyclooxygenase [5]) were 0.13 µM and 2.5 µM, respectively. The inhibition in vivo at 30 mg/kg in the test on Cavia porcellus [12] was 49%.

Consider `CC(C)(C)c1cc(/C=C/c2ccc(F)cc2)cc(C(C)(C)C)c1O`, for which the IC50 was more than 1 µM in test [1] and 0.61 µM against Cyclooxygenase [5]. Further, the figures for the inhibition in test [2] and in test [3] were 24% and 18%, respectively.

Turning to `Cc1cc(/C=C/c2ccc(F)cc2)cc(C)c1O` [ENOFELAST], the IC50 in test [1] came out at 0.12 µM; at Cyclooxygenase [5], 1.3 µM. Further, the inhibition in vivo at 30 mg/kg in the test on Cavia porcellus [12] was determined as 43%.

`Cc1cc(/C=C/c2ccc(F)cc2F)cc(C)c1O`: the IC50 is less than 1 µM in test [1] and 0.71 µM at Cyclooxygenase [5]. Further, the inhibition in test [2] was 25%; in test [3], 100%.

In the case of `Cc1cc(/C=C/c2cccs2)cc(C)c1O`, the figures for the IC50 (in test [1]; against Cyclooxygenase [5]) were 0.054 µM and 0.78 µM, respectively. Further, the figures for the Inhibition in the test filed under Cavia porcellus [14] and in the test filed under Cavia porcellus [15] were 95% and 78%, respectively. For the same molecule, in the test on Cavia porcellus [20], the inhibition in vivo at 10 mg/kg is 34.5%. The inhibition in vivo at 30 mg/kg in the test on Cavia porcellus [7] came out at 70.3%.

`COc1ccc(/C=C/c2cc(C)c(O)c(C)c2)cc1`: the IC50 came to 0.091 µM in test [1] and 1.5 µM at Cyclooxygenase [5]. For the same molecule, the inhibition in vivo at 30 mg/kg in the test on Cavia porcellus [7] was 28%.
